Measurements taken from ChEMBL document CHEMBL4007411, “Design, Synthesis, and Biological Evaluation of Coupled Bioactive Scaffolds as Potential Anticancer Agents for Dual Targeting of Dihydrofolate Reductase and Thioredoxin Reductase” (J Med Chem, 2017).
The source made the active and inactive calls. The calls are words filed in the database; no cut-off is given here.

How the values were obtained:
[1] = biological target: T1, Thioredoxin reductase 1, cytoplasmic (Rattus norvegicus, UniProt O89049); assay: Inhibition of […] thioredoxin reductase after 30 mins by DTNB reduction assay
T1 sequence (O89049 whole entry): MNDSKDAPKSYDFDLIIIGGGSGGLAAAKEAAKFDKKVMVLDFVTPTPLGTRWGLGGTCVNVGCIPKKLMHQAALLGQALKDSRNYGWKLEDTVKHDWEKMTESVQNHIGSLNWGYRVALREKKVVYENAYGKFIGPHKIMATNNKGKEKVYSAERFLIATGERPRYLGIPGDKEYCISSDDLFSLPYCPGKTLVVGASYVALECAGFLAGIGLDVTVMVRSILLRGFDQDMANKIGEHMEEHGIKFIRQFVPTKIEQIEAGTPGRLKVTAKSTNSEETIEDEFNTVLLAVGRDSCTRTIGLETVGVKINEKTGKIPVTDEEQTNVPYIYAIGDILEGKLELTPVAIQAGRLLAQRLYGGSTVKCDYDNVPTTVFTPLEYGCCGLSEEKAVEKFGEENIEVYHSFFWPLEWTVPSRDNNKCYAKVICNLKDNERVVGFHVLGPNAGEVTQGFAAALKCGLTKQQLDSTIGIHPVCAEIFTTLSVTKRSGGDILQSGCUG
In short: (§1)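 Rat liver TrxR at 2.1 units/ml preincubated with a range of test concentrations and 200 µM NADPH in 50 mM Tris-HCl, 1 mM EDTA, pH 7.5, at room temperature for 30 or 60 min. Equal volume of buffer with 5 mM DTNB and 200 µM NADPH then added. A412 followed over 2 min. Activity as % of vehicle Vmax; IC50 from log concentration plot.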

[2] = biological target: T1, Thioredoxin reductase 1, cytoplasmic; assay: Inhibition of […] thioredoxin reductase after 60 mins by DTNB reduction assay; in short: as §1
MCF7 = assay: Antiproliferative activity against human MCF7 cells after 72 hrs by MTT assay; assay type: functional; conditions: for GI50 / LC50 (concentration killing 50% of cells present at T0): MCF7, 72 h
In short: (§2)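 Cells kept in RPMI 1640 with 10% FBS, penicillin and streptomycin at 37°C and 5% CO2. Seeded at 1.0 x 10^4/well and left to adhere overnight. Serial dilutions made in medium from DMSO stocks. MTT at 400 µg/ml final for 4 h, read at T0 and after 72 h. Formazan dissolved in DMSO:glycine pH 10.5, A550. GI50 and LC50 interpolated from absorbance versus log concentration.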

Dihydrofolate reductase = biological target: T2, Dihydrofolate reductase (Homo sapiens, UniProt P00374); assay: Inhibition of recombinant human DHFR assessed as reduction in conversion of DHF to THF measured every 30 secs for 6 mins by UV-Vis spectrophotometric method
T2 sequence (P00374 whole entry): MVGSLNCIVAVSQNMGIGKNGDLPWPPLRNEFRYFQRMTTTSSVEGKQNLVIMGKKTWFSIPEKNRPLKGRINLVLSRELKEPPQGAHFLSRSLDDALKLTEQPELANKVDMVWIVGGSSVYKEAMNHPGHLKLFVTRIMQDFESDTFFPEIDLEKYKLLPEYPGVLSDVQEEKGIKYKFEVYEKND

HCT-116 = assay: Antiproliferative activity against human HCT116 cells after 72 hrs by MTT assay; assay type: functional; conditions: for GI50 / CC50: HCT-116, 72 h; for CC50: read-out: LC50 (the source's name); in short: as §2
[3] = biological target: T3, Thioredoxin reductase 1, cytoplasmic (Homo sapiens) (UniProt Q16881); assay: Inhibition of thioredoxin reductase in human HCT116 cell lysate using thioredoxin as substrate at 40 to 70 uM after 16 hrs by end point insulin assay method
T3 sequence (whole entry): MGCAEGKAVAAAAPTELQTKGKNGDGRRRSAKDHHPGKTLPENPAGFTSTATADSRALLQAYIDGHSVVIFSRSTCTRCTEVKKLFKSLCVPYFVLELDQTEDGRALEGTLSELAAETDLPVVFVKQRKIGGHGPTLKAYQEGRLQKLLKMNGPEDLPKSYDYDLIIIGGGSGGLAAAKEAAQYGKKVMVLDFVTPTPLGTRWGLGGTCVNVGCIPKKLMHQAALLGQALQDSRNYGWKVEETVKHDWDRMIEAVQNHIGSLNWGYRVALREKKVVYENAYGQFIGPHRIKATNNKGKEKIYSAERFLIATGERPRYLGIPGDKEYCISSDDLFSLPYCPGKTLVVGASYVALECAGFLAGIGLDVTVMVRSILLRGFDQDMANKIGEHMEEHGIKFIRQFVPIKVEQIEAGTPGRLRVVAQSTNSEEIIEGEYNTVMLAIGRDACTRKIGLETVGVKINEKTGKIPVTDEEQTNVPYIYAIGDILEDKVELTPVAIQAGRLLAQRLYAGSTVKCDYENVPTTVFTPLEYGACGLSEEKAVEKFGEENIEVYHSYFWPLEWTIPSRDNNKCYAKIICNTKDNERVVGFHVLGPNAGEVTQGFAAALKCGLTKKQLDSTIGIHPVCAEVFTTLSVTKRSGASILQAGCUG
In short: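 HCT116 cells treated 16 h at 0.001 to 1 µM or 40 to 70 µM, then lysed. Stopped with 1 mM DTNB and 240 µM NADPH in 6 M guanidine HCl and Tris pH 8.0, read at A412. Given as % of DMSO-treated cells. Mean of three experiments.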

[4] = biological target: T4, Dihydrofolate reductase (Homo sapiens) (UniProt P00374); assay: Inhibition of DHFR in human HCT116 cell lysate assessed as reduction in conversion of DHF to THF after 16 hrs
T4 sequence (whole entry): T2 sequence (P00374 whole entry)
In short: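 HCT116 cells treated 16 h at 0.001 to 1 µM or 40 to 70 µM, then lysed. 400 µg lysate protein in PBS with 50 µM DHF and 200 µM NADPH, with matching controls containing 1 µM methotrexate. A340 decrease followed over 15 min at room temperature. MTX-sensitive rate given as % of DMSO-treated cells. Mean of three independent experiments.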

[5] = biological target: T3, Thioredoxin reductase 1, cytoplasmic (Homo sapiens); assay: Inhibition of thioredoxin reductase in human HCT116 cell lysate using thioredoxin as substrate at 0.001 to 1 uM after 16 hrs by end point insulin assay method

Row | IC50 [1] | IC50 [2] | Structure (SMILES) | IC50 ([1]; read-out: IC50) | IC50 ([2]; read-out: IC50) | GI50 (MCF7) | LC50 (concentration killing 50% of cells present at T0) (MCF7) | IC50 (Dihydrofolate reductase) | GI50 (HCT-116) | CC50 (HCT-116) | inhibition [3] | inhibition [4] | inhibition [5] | growth inhibition (GI) (MCF7) | growth inhibition (GI) (HCT-116)
1 |  |  | CC1(C)N=C(N)N=C(N)N1OCCCCOc1cccc(/C=C/C(=O)c2ccccc2)c1 | 6000 nM | 3800 nM | 86 nM | 15500 nM | 4.8 nM | 34 nM | 34700 nM |  |  |  |  | 
2 |  |  | NC1=NC2(CCCC2)N(OCCOc2cccc(C(=O)/C=C/c3ccccc3)c2)C(N)=N1 | 8000 nM | 4600 nM | 770 nM | 16100 nM | 13.1 nM | 260 nM | 24100 nM |  |  |  |  | 
3 |  |  | CC1(C)N=C(N)N=C(N)N1OCCCOc1ccc(/C=C/C(=O)c2ccccc2)cc1 | 35900 nM | 25700 nM | 62 nM | 35300 nM | 6.4 nM | 35 nM | 39000 nM |  |  |  |  | 
4 |  |  | NC1=NC2(CCCC2)N(OCCCOc2ccccc2)C(N)=N1 |  |  | 77 nM | 90800 nM | 19.9 nM | 21 nM | > 100000 nM | inactive | Dose-dependent effect | inactive |  | 
5 |  |  | CC1(C)N=C(N)N=C(N)N1OCCCOc1cccc(/C=C/C(=O)c2ccccc2)c1 | 4100 nM | 2800 nM | 13 nM | 29800 nM | 3.2 nM | 11 nM | 48200 nM |  |  |  |  | 
6 |  |  | CC1(C)N=C(N)N=C(N)N1OCCCOc1ccccc1 |  |  | 107 nM | > 100000 nM | 5.3 nM | 36 nM | > 100000 nM | inactive | Dose-dependent effect | inactive |  | 
7 |  |  | CN(Cc1cnc2nc(N)nc(N)c2n1)c1ccc(C(=O)N[C@@H](CCC(=O)O)C(=O)O)cc1 [METHOTREXATE] |  |  | 24 nM |  |  | 15 nM | > 100000 nM |  |  |  |  | 
8 |  |  | CC1(C)N=C(N)N=C(N)N1OCCCCOc1ccc(C(=O)/C=C/c2ccccc2)cc1 | 44500 nM | 27000 nM | 87 nM | 14200 nM | 3.4 nM | 39 nM | 24000 nM |  |  |  |  | 
9 | Not Active | Not Active | O=C(Cc1ccccc1)Cc1ccccc1 |  |  |  |  |  |  |  |  |  |  | inactive | inactive
10 |  |  | CC1(C)N=C(N)N=C(N)N1OCCOc1cccc(/C=C/C(=O)c2ccccc2)c1 | 5700 nM | 4000 nM | 623 nM | 38800 nM | 59.2 nM | 145 nM | 52200 nM |  |  |  |  | 
